From ChEMBL document CHEMBL1955832, “Facile synthesis, characterization and pharmacological activities of 3,6-disubstituted 1,2,4-triazolo[3,4-b][1,3,4]thiadiazoles and 5,6-dihydro-3,6-disubstituted-1,2,4-triazolo[3,4-b][1,3,4]thiadiazoles” (2012)
In brackets after ≈: the same amount, converted by molar mass.

What was measured:
Type in all cases: functional
Escherichia coli [1] = assay: Antibacterial activity against Escherichia coli ATTC 25922 at MIC after 3 to 4 days by disc diffusion method
Outline: (§1)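 Agar well diffusion: seeded agar plates dried 1 h at 37 °C, wells punched and filled with test compound at MIC level in DMSO; DMSO solvent control. Plates in triplicate, kept at 37 °C for 3–4 days; zone of inhibition read.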

Escherichia coli [2] = assay: Antibacterial activity against Escherichia coli ATTC 25922 after 16 to 18 hrs by serial dilution method
Outline: (§2)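 Serial drug dilutions in Mueller-Hinton broth adjusted to pH 5.0 with phosphate buffer, inoculated with standardized bacterial suspension, incubated 16–18 h at 37 °C; MIC taken as lowest concentration without conspicuous growth.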

Staphylococcus aureus [3] = assay: Antibacterial activity against Staphylococcus aureus ATTC 25923 after 16 to 18 hrs by serial dilution method; outline: as §2
Staphylococcus aureus [4] = assay: Antibacterial activity against Staphylococcus aureus ATTC 25923 at MIC after 3 to 4 days by disc diffusion method; outline: as §1
Klebsiella pneumoniae [5] = assay: Antibacterial activity against recultured Klebsiella pneumoniae after 16 to 18 hrs by serial dilution method; outline: as §2
Klebsiella pneumoniae [6] = assay: Antibacterial activity against recultured Klebsiella pneumoniae at MIC after 3 to 4 days by disc diffusion method; outline: as §1
Pseudomonas aeruginosa [7] = assay: Antibacterial activity against Pseudomonas aeruginosa ATTC 27853 after 16 to 18 hrs by serial dilution method; outline: as §2
Pseudomonas aeruginosa [8] = assay: Antibacterial activity against Pseudomonas aeruginosa ATTC 27853 at MIC after 3 to 4 days by disc diffusion method; outline: as §1
[9] = tested on: Trichophyton mentagrophytes; assay: Antifungal activity against recultured Trichophyton mentagrophytes by serial plate dilution method
Talaromyces marneffei [10] = assay: Antifungal activity against recultured Penicillium marneffei by serial plate dilution method
Mus musculus [11] = assay: Analgesic activity Wistar albino mouse assessed as tail withdrawal latency time at 100 mg/kg, po administered by intragastric tube after 60 mins (reference value: 1.363 +/- 0.1297 sec)
Aspergillus flavus [12] = assay: Antifungal activity against Aspergillus flavus NCIM 524 by serial plate dilution method
Aspergillus fumigatus [13] = assay: Antifungal activity against Aspergillus fumigatus NCIM 902 by serial plate dilution method
Aspergillus fumigatus [14] = assay: Antifungal activity against Aspergillus fumigatus NCIM 902 at MIC after 3 to 4 days
Mus musculus [15] = assay: Analgesic activity Wistar albino mouse assessed as tail withdrawal latency time at 100 mg/kg, po administered by intragastric tube after 120 mins (reference value: 1.363 +/- 0.1297 sec)
Talaromyces marneffei [16] = assay: Antifungal activity against recultured Penicillium marneffei at MIC after 3 to 4 days
Aspergillus flavus [17] = assay: Antifungal activity against Aspergillus flavus NCIM 524 at MIC after 3 to 4 days
Mus musculus [18] = assay: Analgesic activity Wistar albino mouse assessed as tail withdrawal latency time at 100 mg/kg, po administered by intragastric tube after 180 mins (reference value: 1.363 +/- 0.1297 sec)
[19] = tested on: Trichophyton mentagrophytes; assay: Antifungal activity against recultured Trichophyton mentagrophytes at MIC after 3 to 4 days

SMILES | diameter of the inhibition zone (DIZ) (Escherichia coli [1]) [mm] | MIC (Escherichia coli [2]) [µM] | MIC (Staphylococcus aureus [3]) [µM] | diameter of the inhibition zone (DIZ) (Staphylococcus aureus [4]) [mm] | MIC (Klebsiella pneumoniae [5]) [µM] | diameter of the inhibition zone (DIZ) (Klebsiella pneumoniae [6]) [mm] | MIC (Pseudomonas aeruginosa [7]) [µM] | diameter of the inhibition zone (DIZ) (Pseudomonas aeruginosa [8]) [mm] | MIC [9] [µM] | MIC (Talaromyces marneffei [10]) [µM] | Time (Mus musculus [11]) [s] | MIC (Aspergillus flavus [12]) [µM] | MIC (Aspergillus fumigatus [13]) [µM] | diameter of the inhibition zone (DIZ) (Aspergillus fumigatus [14]) [mm] | Time (Mus musculus [15]) [s] | diameter of the inhibition zone (DIZ) (Talaromyces marneffei [16]) [mm] | diameter of the inhibition zone (DIZ) (Aspergillus flavus [17]) [mm] | Time (Mus musculus [18]) [s] | diameter of the inhibition zone (DIZ) [19] [mm]
CC1(C)S[C@@H]2[C@H](NC(=O)[C@H](N)c3ccccc3)C(=O)N2[C@H]1C(=O)O [AMPICILLIN] | 30 | 17.9 (≈ 6.25 µg/mL) | 4.46 (≈ 1.56 µg/mL) | 22 | 17.9 (≈ 6.25 µg/mL) | 23 | 17.9 (≈ 6.25 µg/mL) | 25 | – | – | – | – | – | – | – | – | – | – | –
COc1ccc(Br)c(-c2nnc3sc(-c4cc(C)cc(C)c4)nn23)c1 | 16 | 15.1 (≈ 6.25 µg/mL) | 30.1 (≈ 12.5 µg/mL) | 11 | 15.1 (≈ 6.25 µg/mL) | 16 | 15.1 (≈ 6.25 µg/mL) | 16 | 15.1 (≈ 6.25 µg/mL) | 30.1 (≈ 12.5 µg/mL) | 2.175 | 15.1 (≈ 6.25 µg/mL) | 15.1 (≈ 6.25 µg/mL) | 16 | 2.075 | 11 | 16 | 2.238 | 16
CCC(C)n1ncn(-c2ccc(N3CCN(c4ccc(OCC5COC(Cn6cncn6)(c6ccc(Cl)cc6Cl)O5)cc4)CC3)cc2)c1=O (stereo not given) [ITRACONAZOLE] | – | – | – | – | – | – | – | – | 8.86 (≈ 6.25 µg/mL) | 2.21 (≈ 1.56 µg/mL) | – | 8.86 (≈ 6.25 µg/mL) | 8.86 (≈ 6.25 µg/mL) | 23 | – | 22 | 25 | – | 30
COc1ccc(Br)c(-c2nnc3sc(-c4ccccc4)nn23)c1 | 11 | 32.3 (≈ 12.5 µg/mL) | 32.3 (≈ 12.5 µg/mL) | 11 | 32.3 (≈ 12.5 µg/mL) | 11 | 32.3 (≈ 12.5 µg/mL) | 11 | 32.3 (≈ 12.5 µg/mL) | 16.1 (≈ 6.25 µg/mL) | 1.963 | 32.3 (≈ 12.5 µg/mL) | 32.3 (≈ 12.5 µg/mL) | 11 | 2.125 | 16 | 11 | 2.5 | 11
COc1ccc(Br)c(-c2nnc3n2NC(c2ccc(-c4ccccc4)cc2)S3)c1 (stereo not given) | 11 | 26.9 (≈ 12.5 µg/mL) | 26.9 (≈ 12.5 µg/mL) | 11 | 13.4 (≈ 6.25 µg/mL) | 16 | 26.9 (≈ 12.5 µg/mL) | 11 | 26.9 (≈ 12.5 µg/mL) | 26.9 (≈ 12.5 µg/mL) | 2.102 | 13.4 (≈ 6.25 µg/mL) | 26.9 (≈ 12.5 µg/mL) | 11 | 2.067 | 11 | 16 | 2.455 | 11
CC(C)=CCN1CC[C@]2(C)c3cc(O)ccc3C[C@H]1[C@H]2C [(+)-PENTAZOCINE] | – | – | – | – | – | – | – | – | – | – | 7.075 | – | – | – | 6.863 | – | – | 7.025 | –
COc1ccc(Br)c(-c2nnc3n2NC(c2ccccc2)S3)c1 (stereo not given) | 16 | 16.1 (≈ 6.25 µg/mL) | 32.1 (≈ 12.5 µg/mL) | 11 | 32.1 (≈ 12.5 µg/mL) | 11 | 32.1 (≈ 12.5 µg/mL) | 11 | 12.5 (≈ 4.87 µg/mL) | 6.25 (≈ 2.43 µg/mL) | 3.181 | 12.5 (≈ 4.87 µg/mL) | 6.25 (≈ 2.43 µg/mL) | 16 | 3.46 | 16 | 11 | 3.391 | 11
